# Laboratory results reported in ChEMBL document CHEMBL1147553, “Betulinic acid and its derivatives as anti-angiogenic agents” (Bioorg Med Chem Lett, 2004).
# Key:
# ECV-304 = assay: Half-maximal cytotoxic concentration of compound against endothelial cell line ECV304; assay type: functional, cell-based; conditions: Homo sapiens
# In short: (§1)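 Cells (10⁴) exposed in triplicate wells to 0.5–10 µg/mL compound from DMSO stock (final DMSO <0.1%). Cells grown in DMEM with L-glutamine, 25 mM HEPES, 10% FBS and antibiotics at 37 °C, 5% CO2. MTT read-out after 120 h. IC50 is the mean of three experiments. Specificity ratio is IC50 in tumor cell divided by IC50 in ECV304.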
# [1] = Endothelial cell specificity of compound was determined as cytotoxicity on human tumor cell line A549 to that of endothelial cell; assay type: functional; in short: as §1
# [2] = Endothelial cell specificity of compound was determined as cytotoxicity on human tumor cell line DU145 to that of endothelial cell; assay type: functional; in short: as §1
# [3] = Endothelial cell specificity of compound was determined as cytotoxicity on human tumor cell line L132 to that of endothelial cell; assay type: functional; in short: as §1
# [4] = Endothelial cell specificity of compound was determined as cytotoxicity on human tumor cell line PA-1 to that of endothelial cell; assay type: functional; in short: as §1
SMILES,IC50 (ECV-304) [µg/mL],ECS ratio [1],ECS ratio [2],ECS ratio [3],ECS ratio [4]
CC(C)[C@@H]1CC[C@]2(C(=O)O)CC[C@]3(C)C(CCC4[C@@]5(C)CC/C(=N\NC(=O)c6ccccc6)C(C)(C)C5CC[C@]43C)C12 (stereo not given in full),0.39,27.7,7.7,1,4.3
C=C(C)[C@@H]1CC[C@]2(C(=O)O)CC[C@]3(C)[C@H](CC[C@@H]4[C@@]5(C)CCC(=O)C(C)(C)[C@@H]5CC[C@]43C)[C@@H]12 [BETUNOLIC ACID],0.28,9.8,14.2,3.2,9.2
CC(C)[C@@H]1CC[C@]2(C(=O)O)CC[C@]3(C)C(CCC4[C@@]5(C)CC(Br)[C@H](O)C(C)(C)C5CC[C@]43C)C12 (stereo not given in full),0.27,11.5,7,3.1,7.4
CC(C)[C@@H]1CC[C@]2(C(=O)O)CC[C@]3(C)C(CCC4[C@@]5(C)CC/C(=N\Nc6c(Cl)cc(Cl)cc6Cl)C(C)(C)C5CC[C@]43C)C12 (stereo not given in full),0.21,19,6.6,11.4,5.2
C=C(C)[C@@H]1CC[C@]2(C(=O)O)CC[C@]3(C)[C@H](CC[C@@H]4[C@@]5(C)CC[C@H](O)C(C)(C)[C@@H]5CC[C@]43C)[C@@H]12 [BETULINIC ACID],1.26,1.1,2.2,1,3.2
CC(C)[C@@H]1CC[C@]2(C(=O)O)CC[C@]3(C)C(CCC4[C@@]5(C)CC/C(=N\Nc6ccc(F)cc6)C(C)(C)C5CC[C@]43C)C12 (stereo not given in full),0.35,20,3.7,11.1,1.4
